Reference: publication PMC7455490 (Science Advances, 2020)
Where no end group is shown, it is not given here. [ ]: non-standard residue; d: D form.

Key:
[1] = test system: B16F10 tumor-bearing mice; assay: In vivo distribution after topical application, fluorescence imaging; details: 10 μg per mouse, 1, 3 and 6 hours
Outline: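 Mice were anaesthetized and dorsal skin depilated, then DiI-labelled peptide-modified vesicles were applied topically. Whole-body fluorescence was imaged. Tumors and major organs were collected for fluorescence imaging at 6 hours after application.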

[2] = test system: B16F10 melanoma in C57BL/6 mice; assay: Antitumor performance, second wave; type: in vivo; details: NIR 0.6 W/cm^2, within 3 min, thermographic imaging
Outline: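 B16F10 cells (3 × 10^6 per mouse) implanted s.c. in right flank of C57BL/6 mice; treatment began at 100 mm3 tumors. Groups (n = 6) got topical ICG-loaded test formulations (0.5 mg OMV/kg). Unabsorbed material was wiped off at 12 h, then the whole tumor was irradiated under anaesthesia at 808 nm, 0.6 W/cm2, 3 min. Tumor sections: TUNEL with proteinase K (20 μg/ml), fluorescein-dUTP 90 min, DAPI counterstain, confocal imaging. Also Fontana-Masson melanin stain, and IHC for cleaved caspase 3, CD63 and S100-β with HRP secondaries and hematoxylin counterstain.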

B16F10 cells [3] = assay: WB protein levels in treated B16F10 cells or their derived OMVs; type: cell-based, mouse; details: B16F10, + NIR (Fig. 4G)
[4] = Photothermal response to NIR irritation; type: physicochemical; details: 1 μg/ml, 808 nm NIR 2 W/cm^2 for 3 min, n = 3
B16F10 cells [5] = assay: qRT-PCR gene levels in treated B16F10 cells; type: cell-based, mouse; details: B16F10, + NIR, n = 3
[6] = test system: dorsal skin of C57BL/6 mice; assay: Skin penetration test, fluorescence in skin slices; type: in vivo; details: topical, 10 μg per mouse, 6 hours, fluorescence microscopy
Outline: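 C57BL/6 mice, 4 weeks old, were anaesthetised and had their dorsal skin depilated. Once skin had restored full function, GFP-labelled test vesicles or free FITC-BSA were applied topically. After 6 h the mice were killed by cervical dislocation, and treated dorsal skin was collected, washed, paraffin-embedded and cut into 6 μm sections. Penetration depth was observed by fluorescence microscopy.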

B16F10 cells [7] = assay: Peptide binding by flow cytometry, B16F10; type: cell-based, mouse; details: 5 μM peptide, 2 hours, compared with L02 cells
Outline: (§1)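 Cells were grown in DMEM with 10% FBS and penicillin/streptomycin at 37°C, 5% CO2. They were seeded at 10^6 per well and cultured 24 h at 37°C. Then 5 μM test peptide was added for 2 h. Cells were washed twice with 4°C PBS, and intracellular fluorescence intensity was read by flow cytometry.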

L02 cells = assay: Peptide binding by flow cytometry, L02; type: cell-based, human; details: 5 μM peptide, 2 hours, low αvβ3 expression
Outline: as §1

[8] = Transdermal delivery of TRAIL, Franz diffusion cells; type: in vitro ADME, mice; details: C57BL/6 mouse skin, ELISA, n = 3
Outline: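 Excised C57BL/6 mouse skin was mounted in Franz diffusion cells, with vesicle suspensions (1 μg/ml) in the donor cell. Receptor samples were withdrawn at 0.5, 1, 2, 4, 8, 10 and 24 h and replaced with fresh PBS. TRAIL in the receptor samples was quantified by ELISA.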

[9] = Bioactivity of TRAIL at high temperatures; details: 55 and 60°C, n = 3
[10] = biological target: αvβ3 integrin on B16F10 melanoma cells (mouse (endogenous in B16F10), UniProt P43406 31-1044; O54890 26-787); assay: flow cytometry on cells
[11] = biological target: human recombinant αvβ3 integrin (R&D Systems), NT-647 labelled (human) (UniProt P06756); assay: MST

αvβ3 integrin on B16F10 melanoma cells, sequence (P43406 31-1044, chain 1 of 2): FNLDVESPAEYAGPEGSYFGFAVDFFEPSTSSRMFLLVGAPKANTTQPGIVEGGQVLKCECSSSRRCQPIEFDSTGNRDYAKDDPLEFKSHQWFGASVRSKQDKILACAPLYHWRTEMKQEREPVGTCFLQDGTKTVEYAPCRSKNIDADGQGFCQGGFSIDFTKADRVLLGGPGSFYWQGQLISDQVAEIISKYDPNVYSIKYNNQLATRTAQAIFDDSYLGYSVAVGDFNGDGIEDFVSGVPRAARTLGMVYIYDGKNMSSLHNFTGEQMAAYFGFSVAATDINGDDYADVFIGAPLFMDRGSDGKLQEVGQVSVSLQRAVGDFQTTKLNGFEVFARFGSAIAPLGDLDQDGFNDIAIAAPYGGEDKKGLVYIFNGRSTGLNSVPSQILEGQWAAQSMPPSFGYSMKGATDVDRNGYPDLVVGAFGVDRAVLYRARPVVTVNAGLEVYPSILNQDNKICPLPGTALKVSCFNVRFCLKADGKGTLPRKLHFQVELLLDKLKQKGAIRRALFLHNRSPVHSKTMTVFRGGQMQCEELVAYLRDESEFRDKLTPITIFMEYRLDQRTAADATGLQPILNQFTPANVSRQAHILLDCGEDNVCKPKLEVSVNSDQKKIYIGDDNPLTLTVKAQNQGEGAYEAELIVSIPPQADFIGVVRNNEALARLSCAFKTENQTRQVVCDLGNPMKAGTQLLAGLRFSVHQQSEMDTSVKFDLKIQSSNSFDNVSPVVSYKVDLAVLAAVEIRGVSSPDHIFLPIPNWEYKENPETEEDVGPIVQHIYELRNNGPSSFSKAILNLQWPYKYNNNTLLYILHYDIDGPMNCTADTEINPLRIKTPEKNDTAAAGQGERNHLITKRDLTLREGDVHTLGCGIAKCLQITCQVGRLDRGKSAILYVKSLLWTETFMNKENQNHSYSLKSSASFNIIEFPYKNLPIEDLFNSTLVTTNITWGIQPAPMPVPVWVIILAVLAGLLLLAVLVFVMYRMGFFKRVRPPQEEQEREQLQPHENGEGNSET
αvβ3 integrin on B16F10 melanoma cells, sequence (O54890 26-787, chain 2 of 2): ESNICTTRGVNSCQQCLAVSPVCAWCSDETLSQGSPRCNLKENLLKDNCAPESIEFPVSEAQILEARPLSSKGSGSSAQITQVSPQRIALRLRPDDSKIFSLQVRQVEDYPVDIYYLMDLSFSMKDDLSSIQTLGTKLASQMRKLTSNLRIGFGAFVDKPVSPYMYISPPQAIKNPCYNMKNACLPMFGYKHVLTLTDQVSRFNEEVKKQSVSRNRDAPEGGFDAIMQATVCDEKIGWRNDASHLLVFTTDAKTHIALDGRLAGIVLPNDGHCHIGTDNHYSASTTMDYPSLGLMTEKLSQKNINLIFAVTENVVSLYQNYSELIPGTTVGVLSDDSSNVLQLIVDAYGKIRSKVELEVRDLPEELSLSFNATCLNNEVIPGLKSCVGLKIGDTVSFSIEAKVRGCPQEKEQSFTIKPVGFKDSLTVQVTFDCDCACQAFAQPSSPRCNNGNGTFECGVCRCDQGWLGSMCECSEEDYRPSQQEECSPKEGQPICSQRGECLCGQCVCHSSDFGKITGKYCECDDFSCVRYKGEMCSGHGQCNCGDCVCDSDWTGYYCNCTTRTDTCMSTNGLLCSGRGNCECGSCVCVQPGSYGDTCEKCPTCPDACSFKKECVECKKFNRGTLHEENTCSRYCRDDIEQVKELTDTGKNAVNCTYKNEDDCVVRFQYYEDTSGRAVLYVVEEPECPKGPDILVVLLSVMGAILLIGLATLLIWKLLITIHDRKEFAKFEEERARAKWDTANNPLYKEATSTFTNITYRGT

## CCCCCCCCCCCCCCCCCCN1C(=CC=CC2=[N+](CCCCCCCCCCCCCCCCCC)c3ccccc3C2(C)C)C(C)(C)c2ccccc21.[O-][Cl+3]([O-])([O-])[O-] [Dil, 1,1′-dioctadecyl-3,3,3′,3′-tetramethylindocarbocyanine perchlorate]
[1]
  fluorescence at tumor site after topical application: Low fluorescent signal

## CC1(C)C(/C=C/C=C/C=C/C=C2\N(CCCCS(=O)(=O)O)c3ccc4ccccc4c3C2(C)C)=[N+](CCCCS(=O)(=O)[O-])c2ccc3ccccc3c21 [ICG, indocyanine green]
[2]
  temperature of tumor sites: around 32 °C
B16F10 cells [3]
  increase of cleaved caspase 3 level: 2.4 fold
  increase of cleaved caspase 8 level: 3.3 fold
[4]
  temperature reached from 25°C upon NIR irritation: 35 °C
B16F10 cells [5]
  c-FLIP mRNA level, decreased to: 63%
  survivin mRNA level, decreased to: 56%

## FITC-BSA: fluorescein isothiocyanate (FITC)–labeled bovine serum albumin
[6]
  penetration through SC, fluorescence in skin slices: incapable of penetrating through SC

## RhB-RGP: rhodamine B–labeled RGP (RW[code r]NMGGGGIVRRADRAAVP; also: rhodamine B label, position not given here)
B16F10 cells [7]
  binding to B16F10 cells: significantly enhanced
L02 cells
  binding to L02 cells: weak binding

## TRAIL: Recombinant human tumor necrosis factor related apoptosis-inducing ligand
[8]
  transdermal amount of TRAIL: too low to be detected
[9]
  bioactivity of TRAIL at high temperatures: No loss of bioactivity

## RW[code r]NMGGGGIVRRADRAAVP (also: rhodamine B label, position not given here) [rhodamine B-labeled RGP (RhB-RGP)]
[10]
  fold fluorescence intensity against RhB-RGD: 6.3 fold

## RWRNMGGGGIVRRADRAAVP (not fully specified (residue 3); printed as RWrNMGGGGIVRRADRAAVP) [RGP (RWr…), αvβ3 integrin-specific peptide]
[11]
  Kd: 1.54 nM
